Sampled rows, rich in hits. Any-hit rate of the full collection: about 3.7%.
KCNQ1 block: inhibitors of human KCNQ1 channel, primary screen, cell-based, thallium flux, high-throughput; Potassium voltage-gated channel subfamily KQT member 1 (Homo sapiens), P51787; CHO-K1 KCNQ1, FluxOR thallium flux fluorescence; stronger effect = higher value; B-score at 10 µM; actives 1.3% (n = 310,000);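 active = compounds whose thallium flux B-score, printed positive for inhibition, exceeds three library SD while starting fluorescence stays within three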;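 note: channel opened by potassium depolarization with thallium stimulus after 20 min compound exposure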
Kir21 inh: inhibitors of mouse Kir2.1 inward-rectifier potassium channel. AID 1672, 2009. B-score at 10 µM. actives 0.85% (n = 310,000). HEK293-Kir2.1, FluxOR thallium flux fluorescence; stronger effect = lower value;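 active = fluorescence ratio B-score at or below minus 3 SD of library scores, with starting-brightness B-score within 2 SD, cut at about -4.2 in these data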;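 note: channel flux triggered by added potassium and thallium sulfate stimulus; B-score of peak minus minimum fluorescence over baseline after thallium stimulus; more negative B-score means stronger Kir2.1 block with less thallium influx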
KCNK9 inh: KCNK9 potassium channel inhibitors, primary screen, HEK293 cells, thallium flux | Potassium channel subfamily K member 9 (Homo sapiens), Q9NPC2 | FluxOR thallium flux fluorescence; stronger effect = lower value | B-score at 10 µM | actives 1.2% (n = 310,000) | AID 488922, 2010;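 active = ratio B-score over 3 SD below the library mean, with starting fluorescence within 5 SD of its mean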;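 note: negative B-score means less thallium flux so channel inhibition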
KCNK3 inh: human KCNK3 channel inhibitors, primary screen, CHO cells, FluxOR thallium flux, B-score; Potassium channel subfamily K member 3 (Homo sapiens), O14649; FluxOR fluorescence; stronger effect = lower value; B-score at 10 µM; actives 0.84% (n = 340,000);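 active = B-score under library mean minus 4 SD, starting fluorescence ratio at most library mean plus 5 SD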;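 note: more negative B-score means stronger inhibition of thallium flux through KCNK3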
hERG rescue: hERG rescue from dofetilide block, primary screen, cell-based, CHO-hERG, FluxOR thallium flux, dofetilide IC70; Voltage-gated inwardly rectifying potassium channel KCNH2 (Homo sapiens), Q12809; dofetilide IC70 present; activation (rescue from dofetilide block), less the hit threshold, % at 10 µM; AID 1511, 2009; actives 0.51% (n = 310,000);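 active = activation above the mean of controls blocked by dofetilide plus 5 SD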;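 note: thallium influx through hERG after potassium depolarization seen as dye fluorescence rise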
KCNQ1 act: potentiators or activators of KCNQ1 channel, primary screen, cell-based, thallium flux, high-throughput. CHO-K1 KCNQ1, thallium flux FluxOR fluorescence; stronger effect = higher value. AID 2648, 2010. actives 0.35% (n = 310,000). B-score at 10 µM. Potassium voltage-gated channel subfamily KQT member 1 (Homo sapiens), P51787;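 active = fluorescence ratio B-score, a plate-corrected score, at least three library SD, with initial intensity B-score within 5 SD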
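assay system = KCNQ1-transfected CHO-K1 cells | medium = assay buffer with matched DMSO | probe or stimulus = depolarizing K+/Tl+ stimulus, K2SO4 and Tl2SO4 each 12.5 mM in 5x stock | dosing = single dose | incubation = dye 90 min, compound 20 min, room temperature | detection = kinetic FluxOR fluorescence, 10 s baseline plus 110 s post-stimulus | evaluation = ratio B score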
KCNQ1 inh valid: KCNQ1 potassium channel inhibitors, confirmation, cell-based, Tl flux, duplicate | shares compounds with KCNQ1 block | KCNQ1 cell line, FluxOR thallium flux fluorescence | inhibition, % at 10 µM | actives 93% (n = 1,600);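 active = primary screen active, with duplicate mean exceeding buffer control mean plus 3 SD of buffer wells, cut at about 28% in these data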
CHO KCNQ1 ctr: thallium flux effects in parental CHO cells, counter-screen for KCNQ1 inhibitor project, cell-based, Tl flux. shares compounds with KCNQ1 block. parental CHO-K1, FluxOR thallium flux fluorescence ratio; stronger effect = lower value; zero means no signal rise above baseline. fluorescence ratio (Tl flux) at 10 µM. actives 21% (n = 1,600);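 active = mean of duplicate thallium-flux fluorescence ratios in parental host cells more than 5 SD below the buffer control mean, cut at about 0.38 in these data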;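 note: ratio is peak minus minimum fluorescence divided by baseline fluorescence; actives read low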
KCNQ1 APC inh: KCNQ1 channel inhibitors, confirmation, orthogonal assay, cell-based, automated electrophysiology | AID 624120, 2012 | shares compounds with KCNQ1 block | calls only at 10 µM | KCNQ1-CHO cells, automated patch clamp current | actives 20% (n = 490);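 active = KCNQ1 current drop exceeding 3 SD of negative control wells, seen in both duplicate runs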;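 note: steady state current during a 2 s step from -80 to +40 mV; negative values mean current inhibition and positive values mean potentiation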
KCNQ2 spec: KCNQ2 channel inhibition, selectivity assay for KCNQ1 inhibitor project, cell-based; KCNQ2 cells, FluxOR thallium flux fluorescence; AID 651746, 2012; inhibition, % at 10 µM; shares compounds with KCNQ1 block; actives 71% (n = 1,600);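 active = mean percent inhibition of the KCNQ2 thallium signal more than 5 SD above the buffer-only control wells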;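 note: KCNQ2 expressed in CHO cells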
KCNQ1 KCNE1 spec: KCNQ1/KCNE1 channel inhibition, selectivity assay for KCNQ1 inhibitor project, CHO-K1 cells, thallium flux, FluxOR. AID 652147, 2013. FluxOR thallium flux fluorescence. actives 77% (n = 1,600). shares compounds with KCNQ1 block. inhibition, % at 10 µM;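 active = mean percent inhibition of duplicate wells above the buffer-only control mean plus 3 SD of those controls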
KCNK9 inh conf: KCNK9 potassium channel inhibitors, confirmation, HEK293 cells, thallium flux, duplicate; inhibition, % at 10 µM; FluxOR thallium flux fluorescence; shares compounds with KCNK9 inh; actives 43% (n = 4,900);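 active = thallium signal inhibited by more than 5 SD of the compound-free buffer control wells, on both duplicate plates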
Kir21 sel: mouse Kir2.1 channel inhibition, confirmation, selectivity assay for KCNK9 modulator project, cell-based, HEK293, thallium flux; shares compounds with KCNK9 inh; Kir2.1 cells, FluxOR thallium flux fluorescence; inhibition, % at 10 µM; actives 4% (n = 4,900); AID 492993, 2010;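 active = thallium signal drop more than 5 SD beyond the mean of the no-compound control wells, seen in both duplicate plates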;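 note: signal is fluorescence rise after thallium addition divided by baseline fluorescence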
HEK293 Tl ctr: thallium flux in non-induced HEK293 cells, confirmation, counter-screen for KCNK9 inhibitor project, cell-based, second counter screen, non-induced KCNK9-HEK293 | shares compounds with KCNK9 inh | FluxOR thallium flux | inhibition, % at 10 µM | actives 40% (n = 4,900) | AID 492997, 2010;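 active = thallium signal drop beyond 5 SD of the untreated control mean, on both duplicate plates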
Hits are given with their value; – = inactive; · = no result given; + = active, no number.

SMILES	KCNQ1 block	Kir21 inh	KCNK9 inh	KCNK3 inh	hERG rescue	KCNQ1 act	KCNQ1 inh valid	CHO KCNQ1 ctr	KCNQ2 spec	KCNQ1 KCNE1 spec	KCNK9 inh conf	Kir21 sel	HEK293 Tl ctr	others
Cc1cccc2c1cnn2C(=O)CCC(=O)N1CC(C)CC(C)C1 (stereo not drawn)	11	–	–	–	–	–	25	–	72%	–	–	–	–
NC(=O)c1ccc(Oc2ccc3c(c2)CCC3)c([N+](=O)[O-])c1	–	–	–	–	–	–	·	·	·	·	–	–	–
CC/C(C)=N\Nc1nc(-c2cc3cc(OC)ccc3oc2=O)cs1	–	–	–	–	–	–	·	·	·	·	–	–	–
OCCCn1c(CCNc2nc(-c3ccc(F)cc3)cs2)nc2cc(C(F)(F)F)ccc21	–	–	–	–	–	–	·	·	·	·	·	·	·
O=C(Nc1cccc(S(=O)(=O)N2CCCCCC2)c1)C1CCN(C(=O)c2ccc(F)cc2)CC1	–	–	–	–	–	–	·	·	·	·	–	–	–
CN1/C(=C\C(=O)Nc2cccc(Cl)c2)C(C)(C)c2ccccc21	9	–	-8.2	–	–	–	120	–	125%	169%	45%	–	34%	KCNQ1 APC inh=–
Cc1ccc(SCCCn2cnc3ccccc3c2=O)cc1	–	–	–	–	–	–	·	·	·	·	–	–	–
CCOC(=O)C1=C(C)N(C)C(C)=C(C(=O)OCC)C1c1ccc(Cl)cc1	–	–	–	–	–	–	·	·	·	·	·	·	·
CCC(CC)NC(=O)Nc1ccc(F)c(Cl)c1	9	–	-8.6	–	–	–	44	–	–	62%	44%	–	–
CCOc1ccc(C(=O)Nc2cccc3cccnc23)cc1	–	–	–	–	–	–	·	·	·	·	·	·	·
CCNc1nc(NC(C)C)nc(N(C#N)CC(=O)OC)n1	–	–	–	–	–	–	·	·	·	·	·	·	·
C=CCOc1ccc(CN(C)C(=O)c2ccc(CNS(=O)(=O)c3ccc(C)c(C)c3)cc2)cc1	·	·	·	–	·	·	·	·	·	·	·	·	·
CC(C)(C)c1ccc(OCCC(=O)Nc2cccc(S(=O)(=O)N3CCCC3)c2)cc1	8	–	–	–	–	–	34.5	–	83.7%	66.0%	·	·	·
COc1ccccc1N1CCN(C(=O)CSc2nc3ccccc3nc2N2CCCCC2)CC1	6	–	–	–	–	–	70	–	–	99%	–	–	–
CCc1ccc(N(CC(=O)NC(C)(C)C)C(=O)CCC(=O)Nc2ccccn2)cc1	–	–	–	–	–	–	·	·	·	·	·	·	·
CCc1ccccc1NCC(=O)Nc1ccc(Cl)c(C(F)(F)F)c1	8	–	–	–	–	–	50	–	62%	–	–	–	40%
N#C/C(=C/c1ccc(N2CCOCC2)o1)c1ccc(Br)cc1	16	–	-12	–	–	–	167	0.26	–	+	71%	36%	70%
O=C(O)c1ccc(CSc2nc(-c3ccccc3)cc(C(F)(F)F)n2)cc1	–	–	–	–	–	–	·	·	·	·	–	–	–
COc1ccc(OCC(=O)Nc2ccc(OC)c(S(=O)(=O)N3CCCCC3)c2)cc1	–	–	–	–	–	–	·	·	·	·	·	·	·
O=C(Nc1cccc(Cl)c1)OCCN1CCN(Cc2ccccc2)CCC1=O	11	–	–	–	–	–	70	–	99%	46%	·	·	·
O=C(c1ccc(NS(=O)(=O)/C=C/c2ccccc2)cc1)N1CCCCC1	–	–	–	–	–	–	·	·	·	·	·	·	·
O=C(NCc1ccccc1)c1cccc(COc2ccc3c(c2)CCC3)c1	7	–	–	–	–	–	98	–	112%	139%	–	–	–	KCNQ1 APC inh=+
CC(C)Oc1ccc(CNC(=O)c2ccc3c(c2)N(C)CCS3)cc1	–	–	–	–	–	–	·	·	·	·	–	–	–
Cc1cccc(NS(=O)(=O)c2ccc(C)c(C(=O)NC3CCN(Cc4ccccc4)CC3)c2)c1	·	·	·	–	·	·	·	·	·	·	·	·	·
COc1ccc(S(=O)(=O)N2CCN(c3c(C)cccc3C)CC2)cc1OC	8	–	–	–	–	–	99	0.36	110%	92%	·	·	·
COCCN1CCN(c2cc(-c3ccccc3)nc3cc(-c4cccc(F)c4)nn23)CC1	6	–	–	–	–	–	118	0.34	133%	156%	·	·	·
CCc1c(C#N)c(SCCC(=O)Nc2ccc(C)cc2)nc2c1C(=O)CC(C)(C)C2	7	–	–	–	–	–	93	–	83%	56%	–	–	–	KCNQ1 APC inh=–
